M5 PAM: positive allosteric modulators of human muscarinic M5 receptor. activation, % at 3 µM. CHO-K1 hM5, Fluo-8 calcium, ACh EC20 PAM; 0% = ACh EC20, 100% = ACh EC100. P08912. 0.3% of 360,000 active;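 active = activation above the run cutoff, the mean activation of all test compounds plus 3 SD, cut at about 18% in these data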
Target sequence (P08912 whole entry, looked up): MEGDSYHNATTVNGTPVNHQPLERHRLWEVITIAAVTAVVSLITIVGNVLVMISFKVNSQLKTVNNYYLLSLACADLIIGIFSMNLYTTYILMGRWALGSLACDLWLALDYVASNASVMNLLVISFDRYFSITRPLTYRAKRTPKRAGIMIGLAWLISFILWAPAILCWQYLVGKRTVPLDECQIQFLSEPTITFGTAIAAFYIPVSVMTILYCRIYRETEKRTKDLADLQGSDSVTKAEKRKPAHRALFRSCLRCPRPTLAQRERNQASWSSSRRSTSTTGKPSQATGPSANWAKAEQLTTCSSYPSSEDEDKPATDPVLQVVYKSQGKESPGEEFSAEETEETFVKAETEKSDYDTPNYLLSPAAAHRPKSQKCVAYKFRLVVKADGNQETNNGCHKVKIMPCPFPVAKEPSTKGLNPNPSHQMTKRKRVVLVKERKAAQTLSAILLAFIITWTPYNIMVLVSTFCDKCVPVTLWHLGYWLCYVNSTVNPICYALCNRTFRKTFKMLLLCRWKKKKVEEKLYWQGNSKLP
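system = human M5 receptor in CHO-K1 cells | compound = one concentration, 3 µM final (nominal) | schedule = Post-acetylcholine fluorescence recording 140 s | signal = Fluo-8 calcium dye fluorescence, kinetic read | benchmarks = low control EC20 acetylcholine (0%), high control EC100 acetylcholine (100%) | repeats = singlicate, one well per test compound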
CHRM5 agonist: CHRM5 agonism in calcium assay; P08912; CHO-K1 hM5 cells, Fluo-8 calcium fluorescence; 0% DMSO wells, 100% maximal acetylcholine response; activation, % at 3 µM; 0.19% of 360,000 active; AID 624037;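 active = activation above the run's mean over test compounds plus 3 SD, cut at about 23% in these data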;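 note: signal is peak over basal fluorescence ratio across the kinetic read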
CHRM4 PAM: CHRM4 positive allosteric modulation; P08173; CHO-K1 hM4/Gqi5, Fluo-8 calcium fluorescence, ACh EC20; 0% = ACh EC20, 100% = maximal ACh; activation, % at 3 µM; 0.4% of 360,000 active;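 active = activation above its plate's cutoff, the mean activation of sample wells plus 3 SD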
CHRM4 agonist: agonists of human muscarinic M4 receptor (CHRM4). P08173. CHO-K1 hM4/Gqi5, Fluo-8 calcium fluorescence; vehicle 0%, full acetylcholine response 100%. activation, % at 3 µM. 0.14% of 360,000 active. AID 624127;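 active = activation above the run mean over all test wells plus 3 SD, cut at about 32% in these data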;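 note: peak over basal fluorescence ratio per well then scaled between controls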
M5 antag: CHRM5 antagonism in calcium assay | P08912 | CHO-hM5 cells, Fluo-8 calcium fluorescence, ACh EC80 | inhibition, % at 3 µM | 0.59% of 360,000 active;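 active = inhibition above a per-plate cutoff, the mean of that plate's test compounds plus 3 SD, cut at about 27% in these data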
M4 antag: antagonists of human muscarinic M4 receptor (CHRM4); CHO-hM4 cells, ACh EC80, Fluo-8 calcium fluorescence; inhibition, % at 3 µM; 0.73% of 360,000 active; AID 624125;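 active = inhibition above its plate's cutoff, the mean inhibition of sample wells plus 3 SD, cut at about 27% in these data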
Hits are given with their value; 0 = inactive; + = active, no number. Only some compounds are listed: those with a hit (about 1.9% of all), similar ones and a draw of the others.

SMILES | M5 PAM | CHRM5 agonist | CHRM4 PAM | CHRM4 agonist | M5 antag | M4 antag
O=C(CC1C(=O)NCCN1CC1CCCCC1)NCc1ccccc1Cl (stereo not drawn) | 0 | 0 | 0 | 0 | 0 | 0
COc1ccc2nc3ccccc3nc2c1NC(=O)c1ccccc1Cl | 0 | 0 | 0 | 0 | 27.9 | 0
COc1ccccc1CCNC(=O)CCn1c(=O)oc2ccccc21 | 0 | 0 | 0 | 0 | 0 | 0
COc1ccc(Oc2c(OC)cc([N+](=O)[O-])c3ncccc23)cc1 | 0 | 0 | 0 | 0 | 0 | 0
CCN(CC)CCC(=O)N1c2ccccc2CCc2ccc(NC(=O)OC)cc21 | 0 | 0 | 0 | 0 | 0 | 0
CC1=NNC(=O)C1C(c1ccc(F)cc1)C(C#N)C#N (stereo not drawn) | 0 | 0 | 0 | 0 | 0 | 0
CC(=O)C1=C(c2ccccc2)NC(=S)NC1c1ccc(O)c(O)c1 (stereo not drawn) | 26 | 0 | 0 | 0 | 0 | 0
O=C(Nc1ccccc1Cl)c1cc(S(=O)(=O)N2CCOCC2)cs1 | 0 | 0 | 0 | 0 | 0 | 0
CCCN1C(=O)/C(=C/c2ccc(OCC(=O)OCC)cc2)NC1=S | 0 | 0 | 0 | 0 | 0 | 0
O=C(Nc1cccc([N+](=O)[O-])c1)NC1CCCCCCC1 | 0 | 0 | 0 | 0 | 29 | 0
COc1ccc2c(C(=O)c3ccc(C)cc3)n(CCCC(N)=O)[n+]([O-])c2c1 | 0 | 0 | 0 | 0 | 0 | 0
CC1=Nn2c(nnc2-c2cc(-c3ccccc3)n[nH]2)SC1 | 0 | 0 | 0 | 0 | 0 | 0
CCCCCCN1C[C@@H](O)[C@H](n2cc(-c3ccc(F)cc3)nn2)C[C@@H]1c1ccc(C)cc1 | 0 | 0 | 0 | 0 | 0 | 0
COc1cc(-c2cc(C(=O)Nc3ccc(S(=O)(=O)NCc4ccco4)cc3)c3ccccc3n2)cc(OC)c1OC | 0 | 0 | 0 | 0 | 0 | 46
Cc1cc(C)c2nc(N(CCCN(C)C)C(=O)c3ccc4c(c3)OCCO4)sc2c1 | 0 | 0 | 29 | 0 | 0 | 0
COc1ccc(-c2ccc3c(c2)S(=O)(=O)c2cccc(C(=O)N4CCN(C5CCCCC5)CC4)c2C3=O)cc1OC | 0 | 0 | 0 | 0 | 34 | 0
O=C(c1cccc(Cl)c1)N1CCCC(C(=O)N2CCCCCC2)C1 (stereo not drawn) | 0 | 0 | 0 | 0 | 0 | 0
Nc1ccccc1-c1nc2ccccc2s1 | 0 | 0 | 0 | 0 | 0 | 0
Cc1ccc(C)c(-n2sc3ccc(F)cc3c2=O)c1 | 0 | 0 | 0 | 33 | 0 | 0
Cc1ccccc1OCc1nc2c3cnn(C)c3ncn2n1 | 0 | 0 | 0 | 0 | 0 | 0
O=C(CCN1C(=O)S/C(=C\c2ccc(F)cc2)C1=O)Nc1ccc(C(=O)O)c(O)c1 | 0 | 0 | 17.3 | 0 | 0 | 0
CCC1CCCCN1CCCNS(=O)(=O)c1ccc2c(c1)oc(=O)n2C (stereo not drawn) | 0 | 0 | 0 | 0 | 0 | 0
CC(NCc1ccc(OCC(N)=O)cc1)C12CC3CC(CC(C3)C1)C2 (stereo not drawn) | 0 | 0 | 0 | 0 | 0 | 29
CCOc1ccc(C(=O)Nc2ccc(N3CCN(C(C)=O)CC3)cc2)cc1[N+](=O)[O-] | 0 | 0 | 0 | 0 | 0 | 0
COc1ccc(-n2nnnc2C(c2cccc3ccccc23)N2CCN(C/C=C/c3ccccc3)CC2)cc1 (stereo not drawn) | 0 | 0 | 0 | 0 | 0 | 0
SMILES | M5 PAM | CHRM5 agonist | CHRM4 PAM | CHRM4 agonist | M5 antag | M4 antag
CN(C)c1ccc(N2C(=NC(=O)CCc3ccccc3)SC3CS(=O)(=O)CC32)cc1 (stereo not drawn) | 0 | 0 | 0 | 0 | 0 | 0
Cc1ccc(S(=O)(=O)N2CCC(C(=O)NCCCN3CCCC3=O)CC2)cc1 | 0 | 0 | 0 | 0 | 0 | 0
COc1ccc(-n2nc3c(N4CCC(C(=O)N5CCC(C)CC5)CC4)nnc(C)c3c2C)cc1 | 0 | 0 | 0 | 0 | 43 | 0
O=C(CCc1nnc(-c2ccccc2)o1)c1ccc(Cl)cc1 | 0 | 0 | 33 | 0 | 0 | 0
COc1ccc(CCC(C)N2CCC(Oc3ccc(C(=O)N4CCCC4)cc3)CC2)cc1 (stereo not drawn) | 0 | 0 | 0 | 0 | 0 | 42
O=C(Nc1ccccc1)Nc1ccc(Cl)c([N+](=O)[O-])c1 | 0 | 0 | 0 | 0 | 28 | 0
Cn1nc(C(F)(F)F)c(-c2cccc(C(F)(F)F)c2)c1NC(=O)Nc1ccc(F)cc1 | 0 | 0 | 0 | 0 | 34 | 0
CCn1c(CNc2ccc(C)cc2)nnc1SCC(=O)NCc1ccccc1 | 0 | 0 | 30.6 | 0 | 0 | 0
CCCCCNC(=O)C(CCc1ccccc1)n1c(=O)c(-c2ccccc2)nc2ccccc21 (stereo not drawn) | 0 | 0 | 0 | 0 | 0 | 31
CCCOc1ccc(C(=O)NNC(=S)NC(=O)c2ccco2)cc1 | 0 | 60 | 0 | 126 | 31 | 0
CCOC(=O)c1cc(-c2cccs2)[nH]n1 | 0 | 0 | 0 | 0 | 0 | 0
Cc1ccc(N2C(=O)CS(=O)C(c3ccccc3)C2=O)cc1C (stereo not drawn) | 0 | 0 | 0 | 0 | 28 | 0
COc1ccc(/C(C)=N/OCC(=O)N=Nc2c(O)[nH]c3ccccc23)cc1 | 0 | 0 | 0 | 0 | 0 | 0
CCCN(CCC)C(=O)c1ccc2c(c1)S(=O)(=O)c1ccccc1C2=O | 0 | 0 | 0 | 0 | 30 | 0
CC1CCN(c2ccc(C(=O)N3CCOCC3)cc2[N+](=O)[O-])CC1 | 0 | 0 | 0 | 0 | 0 | 0
COc1ccccc1CN1C[C@@H]2C[C@@H](c3ccc(Cl)cc3)N3CCC[C@@]23C1=O | 0 | 0 | 0 | 0 | 0 | 0
Cc1cc(C(F)(F)F)c2c(N)c(C(=O)NC3CC3)sc2n1 | 0 | 0 | 0 | 0 | 0 | 0
Cc1ccnc2nc(C(=O)NC3=NCCS3)nn12 | 0 | 0 | 26 | 0 | 0 | 0
CC(C)Cc1nnc(NS(=O)(=O)c2ccc(Cl)cc2)s1 | 0 | 0 | 16 | 0 | 0 | 0
CNC[C@H](Cc1ccccc1)NC[C@@H](Cc1cccc2ccccc12)NCCc1ccc(C)cc1 | 0 | 0 | 0 | 0 | 0 | 38
CC(=O)COc1cccc2ccc(/C=C/c3ccc(Br)s3)nc12 | 22.7 | 0 | 0 | 0 | 0 | 0
OC(C#CCCN1CCCCC1)(c1ccccc1)c1ccccc1 | 0 | 0 | 0 | 0 | 100 | 95
Cc1ccc(OCCCCNC(C)(C)C)c([N+](=O)[O-])c1 | 0 | 0 | 0 | 0 | 27 | 0
CCN1C(=O)[C@H]2[C@@H](c3ccc(C)cc3)N3C(=O)N(c4ccc(C)cc4)C(=O)[C@@]3(Cc3ccccc3)[C@H]2C1=O | 0 | 0 | 0 | 0 | 0 | 0
CCOC(=O)N1CCN(c2ncnc3c2[nH]c2ccc(F)cc23)CC1 | 0 | 0 | 0 | 0 | 0 | 0
COc1ccc(C(=O)NNC(=S)NC(=O)c2ccco2)cc1 | 0 | 0 | 0 | 0 | 0 | 0

Screening data as filed in PubChem.
